Reference: the array DNA melting data of Ke et al. (doi:10.1101/2024.01.08.574731)

What was measured:
[1] = folding enthalpy; higher = less favourable; fluorescence melt of hairpins on a sequencing array, two-state fit; conditions: sodium 0.088 M
Summary of the method: (§1)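 Melting temperature and folding enthalpy were obtained by bootstrapped two-state fitting. Fits used Cy3 fluorescence of library hairpins with annealed Cy3 and quencher oligos on a sequenced MiSeq flow cell, imaged in 50 mM Na-HEPES pH 8.0, 25 mM NaCl in 2.5 °C steps up to 60 °C and normalised to pre-quench Cy3 and control constructs. Four replicates were combined by inverse-variance weighting, and fitted temperatures were raised by 9.35 °C to match UV melts.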

[2] = melting temperature; fluorescence melt of hairpins on a sequencing array, two-state fit, raised by 9.35 °C to match UV melts; conditions: sodium 0.088 M
Summary of the method: as §1

GGCGCGGCGAAAGCCGCC (((..(((....))))))
folding enthalpy [1]: -5.51 kcal/mol
Tm [2]: 48.6 °C

GGCGGAACGAAAGTTGCC (((..(((....))))))
folding enthalpy [1]: -19.5 kcal/mol
Tm [2]: 47.6 °C

GGCGGACCGAAAGGTGCC (((..(((....))))))
folding enthalpy [1]: -19.9 kcal/mol
Tm [2]: 55.1 °C

GGCGGAGGAAACCCCACC ((.((.(....).)).))
folding enthalpy [1]: -20.2 kcal/mol
Tm [2]: 29.6 °C

GGCGGAGGAAACTCCACC ((.((((....)))).))
folding enthalpy [1]: -33.6 kcal/mol
Tm [2]: 48.9 °C

GGCGGAGGAAACTCCGTC (.(((((....))))).)
folding enthalpy [1]: -25.7 kcal/mol
Tm [2]: 61.2 °C

GGCGGAGGAAACTCTGCC (((.(((....))).)))
folding enthalpy [1]: -51.1 kcal/mol
Tm [2]: 57.1 °C

GGCGGAGGAAACTTCGCC ((((.((....)).))))
folding enthalpy [1]: -49.2 kcal/mol
Tm [2]: 59 °C

GGCGGCACGAAAGTGGCC (((..(((....))))))
folding enthalpy [1]: -11.6 kcal/mol
Tm [2]: 52 °C

GGCGGCCCGAAAGGGGCC (((..(((....))))))
folding enthalpy [1]: -7.67 kcal/mol
Tm [2]: 53.1 °C

GGCGGCGAAAGCCCAGCC ((((((....)))..)))
folding enthalpy [1]: -18.5 kcal/mol
Tm [2]: 57.8 °C

GGCGGGGGAAACCTCGCC ((((.((....)).))))
folding enthalpy [1]: -32.4 kcal/mol
Tm [2]: 66.1 °C

GGCGGTCGAAAGACGCC (((.(((....))))))
folding enthalpy [1]: -28.6 kcal/mol
Tm [2]: 67.3 °C

GGCGGTGCGAAAGCAGCC (((..(((....))))))
folding enthalpy [1]: -14.8 kcal/mol
Tm [2]: 55.8 °C

GGCGGTGGAAACGCTGCC (((.(.(....).).)))
folding enthalpy [1]: -21.9 kcal/mol
Tm [2]: 54.6 °C

GGCGTACGAAAGTAGCC (((.(((....))))))
folding enthalpy [1]: -32.6 kcal/mol
Tm [2]: 65.5 °C

GGCGTAGGAAACTGCGTC (.((.((....)).)).)
folding enthalpy [1]: -19.5 kcal/mol
Tm [2]: 44.1 °C

GGCGTCCGAAAGGAGGCC (((.(((....))).)))
folding enthalpy [1]: -27 kcal/mol
Tm [2]: 69.1 °C

GGCGTCGAAAGACATGCC ((((((....)))..)))
folding enthalpy [1]: -23.1 kcal/mol
Tm [2]: 53 °C

GGCGTCGAAAGACCAGCC ((((((....)))..)))
folding enthalpy [1]: -18.6 kcal/mol
Tm [2]: 50.9 °C

GGCGTCGAAAGACCTGCC ((((((....)))..)))
folding enthalpy [1]: -18.5 kcal/mol
Tm [2]: 46.6 °C

GGCGTCGAAAGACGTGCC ((((((....)))..)))
folding enthalpy [1]: -12 kcal/mol
Tm [2]: 51.1 °C

GGCGTCGAAAGACTGGCC ((((((....)))..)))
folding enthalpy [1]: -34.6 kcal/mol
Tm [2]: 53.7 °C

GGCGTCGGAAACAACGCC (((((.(....).)))))
folding enthalpy [1]: -40.6 kcal/mol
Tm [2]: 55.2 °C

GGCGTCGGAAACGACGTC (.(((((....))))).)
folding enthalpy [1]: -23.4 kcal/mol
Tm [2]: 66.2 °C

GGCGTGCCGAAAGGCGCC (((..(((....))))))
folding enthalpy [1]: -11.5 kcal/mol
Tm [2]: 59.8 °C

GGCGTTCGAAAGAATGCC (((.(((....))).)))
folding enthalpy [1]: -56.5 kcal/mol
Tm [2]: 62.8 °C

GGCGTTGGAAACAGCGCC ((((.((....)).))))
folding enthalpy [1]: -52.1 kcal/mol
Tm [2]: 60.9 °C

GGCGTTTCGAAAGAAGCC (((..(((....))))))
folding enthalpy [1]: -23.8 kcal/mol
Tm [2]: 42.5 °C

GGCTAAGAAATTAGCC ((((((....))))))
folding enthalpy [1]: -27 kcal/mol
Tm [2]: 53.8 °C

GGCTACCGAAAGGTGGCC (((.(((....))).)))
folding enthalpy [1]: -35.5 kcal/mol
Tm [2]: 68.8 °C

GGCTACGAAAGTAAAGCC ((((((....)))..)))
folding enthalpy [1]: -32.5 kcal/mol
Tm [2]: 50.5 °C

GGCTACGAAAGTAGGGCC ((((((....)))..)))
folding enthalpy [1]: -15.7 kcal/mol
Tm [2]: 47.1 °C

GGCTACGAAAGTATGCC ((((((....))).)))
folding enthalpy [1]: -37.8 kcal/mol
Tm [2]: 54.6 °C

GGCTAGGGAAACCCAGCC ((((.((....)).))))
folding enthalpy [1]: -39.4 kcal/mol
Tm [2]: 52.1 °C

GGCTATCCGAAAGGAGCC (((..(((....))))))
folding enthalpy [1]: -27.3 kcal/mol
Tm [2]: 47.1 °C

GGCTATCGAAAGATCGCC (((.(((....))).)))
folding enthalpy [1]: -30.8 kcal/mol
Tm [2]: 50.6 °C

GGCTATGCGAAAGCAGCC (((..(((....))))))
folding enthalpy [1]: -27.3 kcal/mol
Tm [2]: 55.6 °C

GGCTCAGCGAAAGCTGCC (((..(((....))))))
folding enthalpy [1]: -12.3 kcal/mol
Tm [2]: 44.2 °C

GGCTCCACGAAAGTGGCC (((..(((....))))))
folding enthalpy [1]: -11.8 kcal/mol
Tm [2]: 37.6 °C

GGCTCCGAAAGGAAGCC ((((((....))).)))
folding enthalpy [1]: -37.7 kcal/mol
Tm [2]: 64.1 °C

GGCTCCGAAAGGATGCC ((((((....))).)))
folding enthalpy [1]: -31 kcal/mol
Tm [2]: 62.6 °C

GGCTCGACGAAAGTCGCC (((..(((....))))))
folding enthalpy [1]: -8 kcal/mol
Tm [2]: 35.1 °C

GGCTCGGGAAACCGGGCC (((.(((....))).)))
folding enthalpy [1]: -38.4 kcal/mol
Tm [2]: 66 °C

GGCTCGGGAAACCGGGTC (.(.(((....))).).)
folding enthalpy [1]: -28.2 kcal/mol
Tm [2]: 46.9 °C

GGCTCTCGAAAGAGTGCC (((.(((....))).)))
folding enthalpy [1]: -49.1 kcal/mol
Tm [2]: 58.1 °C

GGCTCTGAAAAGAGCC ((((((....))))))
folding enthalpy [1]: -38.3 kcal/mol
Tm [2]: 68.9 °C

GGCTCTGGAAACAGGGCC (((.(((....))).)))
folding enthalpy [1]: -27.7 kcal/mol
Tm [2]: 58.1 °C

GGCTGAGGAAACTCAGTC (.(((((....))))).)
folding enthalpy [1]: -41.6 kcal/mol
Tm [2]: 51.3 °C

GGCTGAGGAAACTCGGCC (((.(((....))).)))
folding enthalpy [1]: -46.7 kcal/mol
Tm [2]: 58.3 °C

GGCTGAGGAAACTTAGCC ((((.((....)).))))
folding enthalpy [1]: -36.3 kcal/mol
Tm [2]: 50.2 °C

GGCTGAGGAAACTTGGCC (((..((....))..)))
folding enthalpy [1]: -30.8 kcal/mol
Tm [2]: 43.8 °C

GGCTGCGAAAGCACAGCC ((((((....)))..)))
folding enthalpy [1]: -25.6 kcal/mol
Tm [2]: 57.8 °C

GGCTGCGAAAGCACGGCC ((((((....)))..)))
folding enthalpy [1]: -23.4 kcal/mol
Tm [2]: 53.5 °C

GGCTGCGAAAGCACTGCC ((((((....)))..)))
folding enthalpy [1]: -20.5 kcal/mol
Tm [2]: 50.9 °C

GGCTGCGAAAGCAGGGCC ((((((....)))..)))
folding enthalpy [1]: -13 kcal/mol
Tm [2]: 53.1 °C

GGCTGCGAAAGCATCGCC ((((((....)))..)))
folding enthalpy [1]: -21.8 kcal/mol
Tm [2]: 48.5 °C

GGCTGGACGAAAGTCGCC (((..(((....))))))
folding enthalpy [1]: -20.2 kcal/mol
Tm [2]: 52.5 °C

GGCTGGGGAAACCCGGCC (((.(((....))).)))
folding enthalpy [1]: -39.7 kcal/mol
Tm [2]: 66.6 °C

GGCTGGGGAAACTCGGCC (((.(.(....).).)))
folding enthalpy [1]: -36.5 kcal/mol
Tm [2]: 49.4 °C

GGCTTACCGAAAGGTGCC (((..(((....))))))
folding enthalpy [1]: -23.1 kcal/mol
Tm [2]: 50.2 °C

GGCTTAGGAAACTAAACC ((.((((....)))).))
folding enthalpy [1]: -15.7 kcal/mol
Tm [2]: 31.8 °C

GGCTTAGGAAACTAAGTC (.(((((....))))).)
folding enthalpy [1]: -32.5 kcal/mol
Tm [2]: 44.4 °C

GGCTTAGGAAACTGAGCC ((((.((....)).))))
folding enthalpy [1]: -44.6 kcal/mol
Tm [2]: 50.4 °C

GGCTTCCGAAAGGAGCC (((.(((....))))))
folding enthalpy [1]: -37.1 kcal/mol
Tm [2]: 60 °C

GGCTTCGAAAGAACAGCC ((((((....)))..)))
folding enthalpy [1]: -29.7 kcal/mol
Tm [2]: 43.1 °C

GGCTTCGAAAGAAGAGCC ((((((....)))..)))
folding enthalpy [1]: -21.8 kcal/mol
Tm [2]: 45.3 °C

GGCTTCGAAAGAAGTGCC ((((((....)))..)))
folding enthalpy [1]: -16.1 kcal/mol
Tm [2]: 42.6 °C

GGCTTCGCGAAAGCGGCC (((..(((....))))))
folding enthalpy [1]: -16.4 kcal/mol
Tm [2]: 48.8 °C

GGCTTCGGAAACGAAACC ((.((((....)))).))
folding enthalpy [1]: -25.4 kcal/mol
Tm [2]: 44.8 °C

GGCTTCGGAAACGGAGTC (.((.((....)).)).)
folding enthalpy [1]: -24.1 kcal/mol
Tm [2]: 39.9 °C

GGCTTCTCGAAAGAGGCC (((..(((....))))))
folding enthalpy [1]: -24.4 kcal/mol
Tm [2]: 47.1 °C

GGCTTGAAAAAGCC (((((....)))))
folding enthalpy [1]: -31.3 kcal/mol
Tm [2]: 59.6 °C

GGCTTGCCGAAAGGCGCC (((..(((....))))))
folding enthalpy [1]: -14 kcal/mol
Tm [2]: 55.8 °C

GGCTTTGGAAACAAAACC ((.((((....)))).))
folding enthalpy [1]: -27.3 kcal/mol
Tm [2]: 36.8 °C

GGCTTTTCGAAAGAAGCC (((..(((....))))))
folding enthalpy [1]: -33.7 kcal/mol
Tm [2]: 45.6 °C

GGGAACGAAAGTTGCCCC ((((((....)))..)))
folding enthalpy [1]: -10.7 kcal/mol
Tm [2]: 68.7 °C

GGGAACGAAAGTTTTCCC ((((((....)))..)))
folding enthalpy [1]: -19.1 kcal/mol
Tm [2]: 35.5 °C

GGGAACGGAAACGCTCCC ((((.((....)).))))
folding enthalpy [1]: -36.6 kcal/mol
Tm [2]: 52.1 °C

GGGAACGGAAACGTTTCC ((.((((....)))).))
folding enthalpy [1]: -35.2 kcal/mol
Tm [2]: 53.7 °C

GGGAATCGAAAGATGCCC (((.(((....))).)))
folding enthalpy [1]: -44.3 kcal/mol
Tm [2]: 54.6 °C

GGGACAGCGAAAGCTCCC (((..(((....))))))
folding enthalpy [1]: -19 kcal/mol
Tm [2]: 46.1 °C

GGGACAGGAAACTGCCCC (((.(((....))).)))
folding enthalpy [1]: -35.2 kcal/mol
Tm [2]: 50.8 °C

GGGACATCGAAAGATCCC (((..(((....))))))
folding enthalpy [1]: -18.5 kcal/mol
Tm [2]: 36.1 °C

GGGACCCCGAAAGGGCCC (((..(((....))))))
folding enthalpy [1]: -20.3 kcal/mol
Tm [2]: 58.6 °C

GGGACCCGAAAGGGCCCC (((.(((....))).)))
folding enthalpy [1]: -23.6 kcal/mol
Tm [2]: 67.8 °C

GGGACCGAAAGGTCGCCC ((((((....)))..)))
folding enthalpy [1]: -10.3 kcal/mol
Tm [2]: 57.5 °C

GGGACCGAAAGGTTACCC ((((((....)))..)))
folding enthalpy [1]: -17.6 kcal/mol
Tm [2]: 47 °C

GGGACGCGAAAGCGCCC (((.(((....))))))
folding enthalpy [1]: -15.4 kcal/mol
Tm [2]: 64.7 °C

GGGACTGCGAAAGCACCC (((..(((....))))))
folding enthalpy [1]: -9.02 kcal/mol
Tm [2]: 37.3 °C

GGGACTGGAAACAGTTCC ((.((((....)))).))
folding enthalpy [1]: -36.1 kcal/mol
Tm [2]: 51.4 °C
